≈ marks a conversion by molar mass, not a printed value. Bounds are passed on as bounds.

This note sets out measurements from ChEMBL document CHEMBL3098028, “Synthesis and in vitro and in vivo pharmacological evaluation of new 4-aminoquinoline-based compounds” (ACS Med Chem Lett, 2013).

Data set [1] is described as follows: Kinetic solubility of the compound in phosphate buffered saline at pH 7.4 after 2 hrs by HPLC analysis. It is filed as physicochemical. The note with it: read-out: Kinetic_solubility.
The nature of data set [2]: Kinetic solubility of the compound in 0.01 M HCl at pH 2 after 2 hrs by HPLC analysis. It is filed as physicochemical. The settings on record: read-out: Kinetic_solubility.
For data set [3], the system named is Plasmodium falciparum. Description: Resistance index, ratio of IC50 for chloroquine-resistant Plasmodium falciparum K1 to IC50 for chloroquine-sensitive Plasmodium falciparum 3D7. It is filed as functional.
Data set [4] deals with Plasmodium falciparum. Description: Antiplasmodial activity against chloroquine-resistant Plasmodium falciparum W2 after 24 hrs by [3H]hypoxanthine incorporation assay. The data set is classed as functional, organism-based. The method in brief: (§1)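 Antiplasmodial testing was done at the Swiss Tropical and Public Health Institute. Chloroquine, the reference drug, was tested as its diphosphate salt.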

Data set [5] relates to Plasmodium falciparum. Description: Antiplasmodial activity against chloroquine-sensitive Plasmodium falciparum 3D7 after 24 hrs by [3H]hypoxanthine incorporation assay. The data set is classed as functional, organism-based. The method in brief:
as §1

For data set [6], the system named is Plasmodium falciparum. The experiment in a line: Antiplasmodial activity against chloroquine-resistant Plasmodium falciparum K1 after 24 hrs by [3H]hypoxanthine incorporation assay. It is filed as functional, organism-based. The method in brief: as §1
The test system of data set [7] is CHO. The experiment in a line: Cytotoxicity against CHO cells. It is filed as cell-based. The settings on record: Cricetulus griseus.
Data set [8] relates to Plasmodium berghei. Description: Antimalarial activity against Plasmodium berghei ANKA infected in C57BL/6 mouse assessed as reduction in parasitemia at 1 mg/kg, po qd for 4 days measured on day 7 by light microscopic analysis relative to control. The data set is classed as functional. Also noted: scale not given: the % may be the effect or the level left. The method in brief: (§2)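 Male C57/BL6 mice were infected with P. berghei ANKA and dosed orally once daily for four days at 1, 10, 5 or 20 mg/kg, with 5 mice per dose group. The negative control received blank formulation solution. Blood smears were taken on days 3, 5 and 7, and parasitemia was read by light microscopy. The result is % parasitemia reduction on day 7 versus placebo.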

Data set [9] is described as follows: Drug metabolism in hepatocytes (unknown origin) assessed as 2-(5-((4-chlorophenyl)(2-(7-chloroquinolin-4-ylamino)ethylamino)methyl)-1H-tetrazol-1-yl)-2-methylpropan-1-ol level at 5 uM after 6 hrs by LC-MS/MS analysis. It is filed as ADME, cell-based, Hepatocyte.
Data set [10] is described as follows: Hepatic extraction ratio in mouse liver microsomes at 1 uM after 40 mins. The data set is classed as ADME, Microsome. The settings on record: read-out: ERH.
The subject of data set [11] is Mus musculus. The experiment in a line: AUC (0 to infinity) in C57BL/6 mouse at 20 mg/kg, po. It is filed as ADME, organism-based, Plasma. Also noted: time infinity, dose 20 mg/kg, route oral. The settings on record: in vivo. In a few lines: (§3)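 Healthy male C57/BL6 mice received a single intravenous dose (2.5 or 5.0 mg/kg) or oral dose (20 or 40 mg/kg). Plasma concentrations were followed over time to give AUC0-∞ in min·μmol/L, alongside t1/2, CL, Vd, Vss, Cmax, Tmax and oral bioavailability. Values are means of five animals.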

Data set [12] in a line: Hepatic extraction ratio in human liver microsomes at 1 uM after 40 mins. It is filed as ADME. The settings on record: read-out: ERH.
Data set [13] has as its system Liver microsome. The experiment in a line: Drug metabolism in rat liver microsomes assessed as 2-(5-((4-chlorophenyl)(2-(7-chloroquinolin-4-ylamino)ethylamino)methyl)-1H-tetrazol-1-yl)-2-methylpropan-1-ol level at 5 uM after 1 hr by LC-MS/MS analysis. It is filed as ADME. (In general: Liver microsomes are a subcellular fraction often used to study metabolism.)
The test system of data set [14] is Mus musculus. The experiment in a line: AUC (0 to infinity) in C57BL/6 mouse at 40 mg/kg, po. The note with it: in vivo. The arrangement: time infinity, dose 40 mg/kg, route oral. It is filed as ADME, organism-based, Plasma. In a few lines:
as §3

Data set [15] has as its system Mus musculus. The experiment in a line: AUC (0 to infinity) in C57BL/6 mouse at 5 mg/kg, iv. It is filed as ADME, organism-based, Plasma. Also noted: dose 5 mg/kg, route intravenous, time infinity. The settings on record: in vivo. In a few lines:
as §3

The test system of data set [16] is Liver microsome. The experiment in a line: Drug metabolism in rat liver microsomes assessed as 4-(2-((1-tert-butyl-1H-tetrazol-5-yl)(4-chlorophenyl)methylamino)ethylamino)-7-chloroquinoline 1-oxide level at 5 uM after 1 hr by LC-MS/MS analysis. It is filed as ADME.
The test system of data set [17] is Plasmodium berghei. The experiment in a line: Antimalarial activity against Plasmodium berghei ANKA infected in C57BL/6 mouse assessed as reduction in parasitemia at 5 mg/kg, po qd for 4 days measured on day 7 by light microscopic analysis relative to control. It is filed as functional. The arrangement: scale not given: the % may be the effect or the level left. The method in brief:
as §2

Data set [18] is described as follows: Drug metabolism in hepatocytes (unknown origin) assessed as 4-(2-((1-tert-butyl-1H-tetrazol-5-yl)(4-chlorophenyl)methylamino)ethylamino)-7-chloroquinoline 1-oxide level at 5 uM after 6 hrs by LC-MS/MS analysis. The data set is classed as ADME, cell-based, Hepatocyte.
Data set [19] relates to Plasmodium berghei. The experiment in a line: Antimalarial activity against Plasmodium berghei ANKA infected in C57BL/6 mouse assessed as reduction in parasitemia at 10 mg/kg, po qd for 4 days measured on day 7 by light microscopic analysis relative to control. The data set is classed as functional. Also noted: scale not given: the % may be the effect or the level left. In a few lines:
as §2

In data set [20] the test system is Plasmodium berghei. Description: Antimalarial activity against Plasmodium berghei ANKA infected in C57BL/6 mouse assessed as reduction in parasitemia at 20 mg/kg, po qd for 4 days measured on day 7 by light microscopic analysis relative to control. The data set is classed as functional. The arrangement: scale not given: the % may be the effect or the level left. In a few lines:
as §2

Data set [21] relates to Mus musculus. The experiment in a line: AUC (0 to infinity) in C57BL/6 mouse at 2.5 mg/kg, iv. The data set is classed as ADME, organism-based, Plasma. Also noted: time infinity, dose 2.5 mg/kg, route intravenous. The settings on record: in vivo. The method in brief: as §3
For data set [22], the system named is Liver microsome. Description: Drug metabolism in human liver microsomes assessed as 2-(5-((4-chlorophenyl)(2-(7-chloroquinolin-4-ylamino)ethylamino)methyl)-1H-tetrazol-1-yl)-2-methylpropan-1-ol level at 5 uM after 1 hr by LC-MS/MS analysis. The data set is classed as ADME.
Data set [23] has as its system Liver microsome. Description: Drug metabolism in human liver microsomes assessed as 4-(2-((1-tert-butyl-1H-tetrazol-5-yl)(4-chlorophenyl)methylamino)ethylamino)-7-chloroquinoline 1-oxide level at 5 uM after 1 hr by LC-MS/MS analysis. The data set is classed as ADME.
The test system of data set [24] is Plasmodium berghei. The experiment in a line: Antimalarial activity against Plasmodium berghei ANKA infected in C57BL/6 mouse assessed as reduction in parasitemia at 15 mg/kg, po qd for 4 days measured on day 7 by light microscopic analysis relative to control. The data set is classed as functional. Also noted: scale not given: the % may be the effect or the level left.

As usually defined, the IC50 is the concentration that gives 50% inhibition. In the case of `CC(C)(C)n1nnnc1C(NCCNc1ccnc2cc(Cl)ccc12)c1ccccc1` (stereo not drawn), the results for the solubility kinetic at 2 h in data set [1] and in data set [2] were 111 µM (≈ 48.4 µg/mL) and over 200 µM, respectively. Moreover, the “Ratio IC50” value in [3] is given as 7.6. Moreover, the results for the IC50 in data set [4], in data set [5] and in [6] were 69 nM, 5 nM and 38 nM, respectively.

With `Cc1ccc(C(NCCNc2ccnc3cc(Cl)ccc23)c2nnn[nH]2)cc1` (stereo not drawn), it took 17400 nM to reach half-maximal inhibition in data set [6] (IC50).

`Clc1ccc2c(NCCNC(c3ccc(Cl)c(Cl)c3)c3nnn[nH]3)ccnc2c1` (stereo not drawn): the solubility kinetic at 2 h in data set [1] was 70.1 µM (≈ 31.5 µg/mL); in [2] it was 191 µM (≈ 85.7 µg/mL). For the same compound, the midpoint of inhibition in [6], the IC50, lay at 4390 nM.

For `Clc1ccc(C(NCCNc2ccnc3cc(Cl)ccc23)c2nnn[nH]2)cc1` (stereo not drawn), the results for the solubility kinetic at 2 h in data set [1] and in data set [2] were 164 µM (≈ 67.9 µg/mL) and over 200 µM, respectively. This compound registered an IC50 in [6] of 2380 nM.

The compound `Clc1ccc2c(NCCCNC(c3ccccc3)c3nnn[nH]3)ccnc2c1` (stereo not drawn) showed an IC50 in [6] of 14300 nM.

In [6], `Clc1ccc2c(NCCCCNC(c3ccccc3)c3nnn[nH]3)ccnc2c1` (stereo not drawn) came in with an IC50 of 6850 nM.

Regarding `COc1ccc(C(NCCNc2ccnc3cc(Cl)ccc23)c2nnnn2C(C)(C)C)cc1` (stereo not drawn), the “Ratio IC50” value in data set [3] is given as 0.041. The IC50 amounted to 46 nM in [4], 3820 nM in [5] and 155 nM in [6].

As a reminder, the AUC is the area under the concentration-time curve, a measure of exposure. For `CC(C)(C)n1nnnc1C(NCCNc1ccnc2cc(Cl)ccc12)c1ccc(Cl)c(Cl)c1` (stereo not drawn), the results for the solubility kinetic at 2 h in [1] and in data set [2] were 25 µM (≈ 12.6 µg/mL) and 194 µM (≈ 97.9 µg/mL), respectively. For the same compound, the IC50 was 10500 nM in data set [7], 30.5 nM in data set [4], 0.4 nM in data set [5] and 8 nM in [6]. The Activity came to 22.7% in [8], 46.9% in [17], 41.4% in [19] and 44.5% in data set [20]. The Drug metabolism entry in data set [9], in [13], in data set [16], in [18], in data set [22] and in data set [23] was “Active” throughout. The hepatic extraction ratio at 40 min, 1 µM in [10] and in data set [12] was over 0.8 throughout. In addition, in [3], the “Ratio IC50” value stood at 20. For the same compound, the AUC worked out at 256 µmol·min/L in data set [11], 287 µmol·min/L in [14], 222 µmol·min/L in data set [15] and 104 µmol·min/L in data set [21].

As to `CC(C)(C)n1nnnc1C(NCCCNc1ccnc2cc(Cl)ccc12)c1ccccc1` (stereo not drawn), the “Ratio IC50” value in [3] turned out to be 13.5. The values for the IC50 in [4], in [5] and in data set [6] were 39 nM, 2 nM and 27 nM, respectively.

With `CC(C)(C)n1nnnc1C(NCCCCNc1ccnc2cc(Cl)ccc12)c1ccccc1` (stereo not drawn), the “Ratio IC50” value in [3] stood at 4. Besides, the IC50 worked out at 20 nM in [4], 2 nM in [5] and 8 nM in [6].

In the case of `Clc1ccc2c(NCCNC(c3ccccc3)c3nnn[nH]3)ccnc2c1` (stereo not drawn), half-maximal inhibition in [6] (IC50) required 14900 nM.

In data set [6], `COc1ccc(C(NCCNc2ccnc3cc(Cl)ccc23)c2nnn[nH]2)cc1` (stereo not drawn) came in with an IC50 of 13200 nM.

In the case of `CCN(CC)CCCC(C)Nc1ccnc2cc(Cl)ccc12` (stereo not drawn) [CHLOROQUINE], the Activity in data set [24] stood at 90.6%.
